Assays:
Format in all cases: in vitro ADME
[1] = Glucuronidation by human intestinal microsomes; settings: 0.25 mM substrate, 60 min
In short: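 Microsomes from individual human livers (10 donors), a pooled liver sample and hepatosomes, or from intestines (13 donors). Substrate dried from ethanol, redissolved in DMSO and sonicated. Incubated 37 °C, 60 min; ethanol stop, centrifuged. Glucuronides measured by reversed-phase HPLC-UV; nmol/mg/min, median and range.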

UGT1A8 = target: T1, UGT1A8 (Homo sapiens, UniProt Q9HAW9); assay: Screening of recombinant UGT1A8 for glucuronidation activity; settings: 250 μM substrate, 5 μg protein, 60 min, 37 °C
T1 sequence (Q9HAW9 26-530): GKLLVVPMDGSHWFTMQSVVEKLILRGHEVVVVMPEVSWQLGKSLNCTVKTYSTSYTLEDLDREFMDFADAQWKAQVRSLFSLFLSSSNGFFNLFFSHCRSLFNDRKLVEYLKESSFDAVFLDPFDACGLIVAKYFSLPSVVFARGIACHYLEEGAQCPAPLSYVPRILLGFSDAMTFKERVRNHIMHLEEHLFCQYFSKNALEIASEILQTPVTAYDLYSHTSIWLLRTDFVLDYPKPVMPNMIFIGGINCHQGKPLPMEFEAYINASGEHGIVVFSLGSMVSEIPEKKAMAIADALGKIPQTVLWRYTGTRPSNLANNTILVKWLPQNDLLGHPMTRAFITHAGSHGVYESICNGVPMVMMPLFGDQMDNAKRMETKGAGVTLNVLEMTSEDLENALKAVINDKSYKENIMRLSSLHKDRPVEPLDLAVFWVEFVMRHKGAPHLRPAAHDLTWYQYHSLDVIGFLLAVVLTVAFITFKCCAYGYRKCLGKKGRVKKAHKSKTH
In short: (§1)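 UGT1A1, 1A3, 1A4 and 1A6–1A10 were His-tagged and expressed in baculovirus-infected Sf9 cells; UGT2B4, 2B7, 2B15 and 2B17 were commercial membranes run per supplier protocol. 5 μg membrane protein with 250 μM substrate, 2 mM UDP-GlcUA, Tris–HCl pH 7.4, MgCl2, saccharolactone, 2% DMSO; 37 °C, 60 min; no-substrate controls. Products measured by HPLC-UV/vis; β-glucuronidase hydrolysis separated O- from carboxyl glucuronides.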

UGT1A1 = target: T2, UGT1A1 (Homo sapiens, UniProt P22309); assay: Screening of recombinant UGT1A1 for glucuronidation activity; settings: 250 μM substrate, 5 μg protein, 60 min, 37 °C
T2 sequence (P22309 26-533): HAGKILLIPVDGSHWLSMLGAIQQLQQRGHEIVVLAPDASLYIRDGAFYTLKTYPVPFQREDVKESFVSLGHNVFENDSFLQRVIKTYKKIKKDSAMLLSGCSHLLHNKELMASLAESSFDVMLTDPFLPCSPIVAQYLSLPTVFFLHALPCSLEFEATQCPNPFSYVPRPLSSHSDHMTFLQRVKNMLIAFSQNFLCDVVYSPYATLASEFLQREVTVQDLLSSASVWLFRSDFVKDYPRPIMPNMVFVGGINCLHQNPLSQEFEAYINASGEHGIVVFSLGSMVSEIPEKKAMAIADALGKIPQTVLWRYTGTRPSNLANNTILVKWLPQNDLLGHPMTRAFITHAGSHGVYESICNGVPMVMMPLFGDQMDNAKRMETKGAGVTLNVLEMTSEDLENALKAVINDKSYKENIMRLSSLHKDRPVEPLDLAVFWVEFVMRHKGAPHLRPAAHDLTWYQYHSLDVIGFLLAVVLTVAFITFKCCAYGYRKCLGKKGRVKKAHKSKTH
In short: as §1

UGT1A10 = target: T3, UGT1A10 (Homo sapiens, UniProt Q9HAW8); assay: Screening of recombinant UGT1A10 for glucuronidation activity; settings: 250 μM substrate, 5 μg protein, 60 min, 37 °C
T3 sequence (Q9HAW8 26-530): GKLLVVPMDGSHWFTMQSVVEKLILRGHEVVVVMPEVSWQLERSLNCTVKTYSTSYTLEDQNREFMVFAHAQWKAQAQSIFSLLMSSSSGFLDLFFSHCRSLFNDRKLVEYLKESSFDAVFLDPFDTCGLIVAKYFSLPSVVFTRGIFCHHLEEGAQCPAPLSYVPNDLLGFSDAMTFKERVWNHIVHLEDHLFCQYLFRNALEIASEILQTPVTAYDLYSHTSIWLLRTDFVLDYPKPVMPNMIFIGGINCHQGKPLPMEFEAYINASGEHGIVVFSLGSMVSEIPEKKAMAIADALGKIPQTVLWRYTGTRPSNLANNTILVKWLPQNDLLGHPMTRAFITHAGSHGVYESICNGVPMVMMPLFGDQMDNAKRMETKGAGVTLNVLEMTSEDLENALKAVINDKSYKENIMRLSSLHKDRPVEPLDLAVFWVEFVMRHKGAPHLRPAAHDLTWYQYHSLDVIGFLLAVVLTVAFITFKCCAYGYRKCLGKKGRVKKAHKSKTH
In short: as §1

UGT2B7 = target: T4, UGT2B7 (Homo sapiens, UniProt P16662); assay: Screening of recombinant UGT2B7 for glucuronidation activity; settings: 250 μM substrate, 5 μg protein, 60 min, 37 °C
T4 sequence (P16662 24-529): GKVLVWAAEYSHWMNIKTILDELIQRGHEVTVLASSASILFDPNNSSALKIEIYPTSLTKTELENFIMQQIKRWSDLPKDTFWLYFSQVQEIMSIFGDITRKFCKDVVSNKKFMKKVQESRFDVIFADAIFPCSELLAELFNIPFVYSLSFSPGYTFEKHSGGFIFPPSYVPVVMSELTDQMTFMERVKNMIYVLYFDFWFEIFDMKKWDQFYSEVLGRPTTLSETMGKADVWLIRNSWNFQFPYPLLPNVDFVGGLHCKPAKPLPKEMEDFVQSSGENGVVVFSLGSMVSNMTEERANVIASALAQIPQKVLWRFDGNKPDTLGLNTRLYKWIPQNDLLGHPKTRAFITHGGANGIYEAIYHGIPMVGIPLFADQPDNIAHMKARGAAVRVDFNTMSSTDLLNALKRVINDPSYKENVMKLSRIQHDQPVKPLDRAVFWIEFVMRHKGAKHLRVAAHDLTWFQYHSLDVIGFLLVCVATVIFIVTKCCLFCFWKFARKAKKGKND
In short: as §1

## COc1ccc(/C=C(/C(=O)O)c2cc(OC)c(OC)c(OC)c2)cc1O [NI-12a, (E)-3-(3-hydroxy-4-methoxyphenyl)-2-(3,4,5-trimethoxyphenyl)acrylic acid]
[1]; donors HI27, HI28, HI29, and HI54
  glucuronidation activity: failed to display glucuronidation activity
[1]; donors HI34, HI36, HI40, and HI41
  metabolites produced: only one (the hydroxyl) metabolite
[1]; remaining donors with activity
  metabolites produced: two (hydroxyl and carboxyl) metabolites
UGT1A8
  glucuronidation activity (glucuronide formed): only the hydroxyl metabolite
UGT1A1
  glucuronidation activity (glucuronide formed): only the carboxyl metabolite
UGT1A10
  glucuronidation activity (glucuronide formed): only the hydroxyl metabolite

## COc1cc(/C=C/c2cc([N+](=O)[O-])c(O)c([N+](=O)[O-])c2)cc(OC)c1 [DNR-1, (E)-4-(3,5-dimethoxystyryl)-2,6-dinitrophenol]
UGT2B7
  glucuronidation activity (glucuronide formed): No activity
UGT1A8
  glucuronidation activity (glucuronide formed): No activity
UGT1A1
  glucuronidation activity (glucuronide formed): No activity
UGT1A10
  glucuronidation activity (glucuronide formed): No activity

## COc1ccc(C=Cc2cc(OC)cc(OC)c2/C=N/O)cc1 [NI-ST-05, (E)-2,4-dimethoxy-6-(4-methoxystyryl)benzaldehyde oxime]
UGT2B7
  glucuronidation activity (glucuronide formed): inactive
[1]; all other donors (than HI27, HI29, HI30)
  metabolites produced: one metabolite
[1]; donors HI27, HI29, and HI30
  glucuronidation activity: failed to display glucuronidation activity
UGT1A8
  glucuronidation activity (glucuronide formed): inactive
UGT1A1
  glucuronidation activity (glucuronide formed): catalyzed the formation of the C=N–O-glucuronide
UGT1A10
  glucuronidation activity (glucuronide formed): catalyzed the formation of the C=N–O-glucuronide

— article PMC4002122 (Chemical Research in Toxicology, 2014)
